ChEMBL document CHEMBL1121809, “Cyclic guanidines. 14. Imidazo[1,2-a]thienopyrimidin-2-one derivatives as blood platelet aggregation inhibitors” (J Med Chem, 1981)
“And” between values parts separate entries of the source, which are not always exact repeats. Identical values can stand only once.

Key:
Rattus norvegicus [1] = test: Effect of compound on heart rate in rat after an oral dose at 50 mg/kg/5h after dose); format: functional
Procedure, shortened: (§1)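 Male Wistar-Imamichi rats, 250 g, were given the compound orally at (50 mg/7.5 mL)/kg as a suspension in 0.5% CMC or 0.5% Tween 80. Systolic pressure and heart rate were taken by tail-cuff after prewarming at 55–60 °C for 3 min, before dosing and at set times after. Five rats per group, mean ± SD. Pressure is reported as decrease and heart rate as percent change.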

Rattus norvegicus [2] = test: Effect of compound on heart rate in rat after an oral dose at 50 mg/kg (24h after dose); format: functional; procedure, shortened: as §1
Rattus norvegicus [3] = test: Effect of compound on heart rate in rat after an oral dose at 50 mg/kg (2h after dose); format: functional; procedure, shortened: as §1
Rattus norvegicus [4] = test: Effect of compound on systolic blood pressure in rat after an oral dose at 50 mg/kg (24h after dose); format: functional, Artery; procedure, shortened: as §1
Rattus norvegicus [5] = test: Effect on heart rate in rat after an oral dose at 50 mg/kg (3h after dose); format: functional; procedure, shortened: as §1
Rattus norvegicus [6] = species: Rattus norvegicus; test: In vitro inhibition of ADP-induced blood platelet aggregation; format: functional
Procedure, shortened: (§2)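 Rat carotid citrated blood was spun at 230g for 7 min to give PRP, adjusted with PPP to about 5 × 10⁵ platelets/μL. Compound in saline or MeOH was added before 10 μM ADP in Tris-HCl/NaCl pH 7.4 with CaCl₂. Aggregation was read at 30 °C, 1100 rpm, as maximal ΔA. EC50 is the concentration giving 50% inhibition.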

Rattus norvegicus [7] = test: Effect on heart rate in rat after an oral dose at 50 mg/kg; format: functional; procedure, shortened: as §1
Rattus norvegicus [8] = species: Rattus norvegicus; test: Inhibition of arachidonic acid-induced blood platelet aggregation in rat; format: functional
Procedure, shortened: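 Rat PRP was stimulated with arachidonic acid at 30 °C under stirring, with compound added before the agonist. EC50 was estimated from inhibition at three to six concentrations and is the mean of two to three experiments.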

Rattus norvegicus [9] = test: (§3) Ex vivo inhibition of collagen-induced blood platelet aggregation in rat was measured 2 hr after oral administration of 50 mg/kg; format: functional
Procedure, shortened: (§4)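 Overnight-fasted rats were dosed orally at (50 mg/10 mL)/kg in 0.5% Tween 80; controls got vehicle at 10 mL/kg. PRP was made from carotid citrated blood 2 h later under pentobarbital. Collagen suspension (absorbance 0.270 at 420 nm) drove aggregation at 30 °C, 1100 rpm. Read-out was the initial maximal rate of absorbance fall (ΔA/min). Inhibition percent is versus controls; 5–7 rats, mean ± SD.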

Rattus norvegicus [10] = species: Rattus norvegicus; test: In vitro inhibition of collagen-induced blood platelet aggregation; format: functional
Procedure, shortened: (§5)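 Rat PRP (about 5 × 10⁵ platelets/μL) was preincubated with compound added in saline or MeOH. Aggregation was started with bovine tendon collagen suspension in Tris buffer (absorbance 0.270 at 420 nm; lag 2–3 min). Read at 30 °C, 1100 rpm, as initial maximal rate ΔA/min. EC50 is the concentration giving 50% inhibition.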

[11] = Inhibition ofADP-induced blood platelet aggregation in human; format: functional
Procedure, shortened: (§6)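 In vitro platelet aggregation test. EC50 was estimated from the inhibition rate at three to six compound concentrations and given as the mean of two to three experiments.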

Rattus norvegicus [12] = species: Rattus norvegicus; test: Inhibition of thrombin-induced blood platelet aggregation in rat; format: functional
Procedure, shortened: (§7)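 Rat PRP was prepared from citrated carotid blood of male Wistar-Imamichi rats (250 g) under pentobarbital anesthesia, spun at 230g for 7 min, and adjusted with PPP to about 5 × 10⁵ platelets/μL. Aggregation was read turbidimetrically at 30 °C with 1100 rpm stirring. Compound in saline or MeOH was added before the agonist. EC50 was estimated from inhibition at three to six concentrations, as the mean of two to three experiments.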

[13] = Inhibition of collagen-induced blood platelet aggregation in human; format: functional
Procedure, shortened: (§8)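 In vitro aggregation used human platelets. EC50 was estimated from inhibition at three to six compound concentrations and is the mean of two to three experiments.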

Rattus norvegicus [14] = test: Ex vivo inhibition of collagen-induced blood platelet aggregation in rat was measured 2 hr after administration of vehical alone; format: functional; procedure, shortened: as §4
Rattus norvegicus [15] = test: Effect of compound on heart rate in rat after an oral dose at 50 mg/kg (6h after dose); format: functional; procedure, shortened: as §1
Rattus norvegicus [16] = test: Effect on systolic blood pressure in rat after an oral dose at 50 mg/kg (5h after dose); format: functional, Artery; procedure, shortened: as §1
Rattus norvegicus [17] = test: Effect on systolic blood pressure in rat after an oral dose at 50 mg/kg (1h after dose); format: functional, Artery; procedure, shortened: as §1
Oryctolagus cuniculus = species: Oryctolagus cuniculus; test: Inhibition of serotonin/epinephrine-induced blood platelet aggregation in rabbit; format: functional; procedure, shortened: as §6
Rattus norvegicus [18] = test: Effect on systolic blood pressure in rat after an oral dose at 50 mg/kg (3h after dose); format: functional, Artery; procedure, shortened: as §1
Rattus norvegicus [19] = test: Effect on heart rate in rat after an oral dose at 50 mg/kg (1h after dose); format: functional; procedure, shortened: as §1
Rattus norvegicus [20] = test: Effect on systolic blood pressure in rat after an oral dose at 50 mg/kg (6h after dose); format: functional, Artery; procedure, shortened: as §1
Rattus norvegicus [21] = test: Effect of compound on heart rate in rat after an oral dose at 50 mg/kg (24h after dose); Not mention; format: functional, organism-based; set-up: dose 50 mg/kg; procedure, shortened: as §1
Rattus norvegicus [22] = species: Rattus norvegicus; test: Inhibition of thrombin-induced blood platelet aggregation in rat; Not mention; format: functional; procedure, shortened: as §7
Rattus norvegicus [23] = species: Rattus norvegicus; test: Inhibition of ADP-induced blood platelet aggregation in rat; format: functional; procedure, shortened: as §2
Rattus norvegicus [24] = test: as §3; format: functional; procedure, shortened: as §4
Rattus norvegicus [25] = test: Effect on systolic blood pressure in rat after an oral dose at 50 mg/kg; format: functional, Artery; procedure, shortened: as §1
Rattus norvegicus [26] = test: Effect on systolic blood pressure in rat after an oral dose at 50 mg/kg (4h after dose); format: functional, Artery; procedure, shortened: as §1
Rattus norvegicus [27] = test: Effect on heart rate in rat after an oral dose at 50 mg/kg (4h after dose); format: functional; procedure, shortened: as §1
Rattus norvegicus [28] = test: Effect of compound on heart rate in rat after an oral dose at 50 mg/kg (5h after dose); format: functional; procedure, shortened: as §1
Rattus norvegicus [29] = test: Ex vivo inhibition of ADP-induced blood platelet aggregation in rat was measured 2 hr after administration of vehical alone (delta A/min *10e 3); format: functional
Rattus norvegicus [30] = test: Inhibition of ADP-induced blood platelet aggregation in rat given compound at an oral dose of 50 mg/kg (delta A/min *10e 3); format: functional
Rattus norvegicus [31] = test: Inhibition of collagen-induced blood platelet aggregation in rat was measured given vehicle at an oral dose of 50 mg/kg (delta A/min *10e 3); format: functional; procedure, shortened: as §4
Rattus norvegicus [32] = test: Effect of compound on heart rate in rat after an oral dose at 50 mg/kg; format: functional; procedure, shortened: as §1
[33] = Inhibition of ADP-induced blood platelet aggregation in human; format: functional; procedure, shortened: as §8
Rattus norvegicus [34] = test: Inhibition of ADP-induced blood platelet aggregation in rat given vehicle at an oral dose of 50 mg/kg (delta A/min *10e 3); format: functional
Rattus norvegicus [35] = species: Rattus norvegicus; test: Inhibition of collagen-induced blood platelet aggregation in rat; format: functional; procedure, shortened: as §5
Rattus norvegicus [36] = test: Effect of compound on systolic blood pressure in rat after an oral dose at 50 mg/kg (1h after dose); format: functional, Artery; procedure, shortened: as §1
Rattus norvegicus [37] = test: Inhibition of collagen-induced blood platelet aggregation in rat was measured given compound at an oral dose of 50 mg/kg (delta A/min *10e 3); format: functional; procedure, shortened: as §4

Row | Compound | Decrease in blood pressure (Rattus norvegicus [4]) | Change in heart rate (Rattus norvegicus [5]) [%] | EC50 (Rattus norvegicus [6]) [nM] | Initial heart rate (Rattus norvegicus [7]) [bts min-1] | EC50 (Rattus norvegicus [8]) [nM] | Delta A/min (Rattus norvegicus [9]) | EC50 (Rattus norvegicus [10]) [nM] | EC50 [11] | EC50 (Rattus norvegicus [12]) [nM] | EC50 [13] | Delta A/min (Rattus norvegicus [14]) | Decrease in blood pressure (Rattus norvegicus [16]) | Decrease in blood pressure (Rattus norvegicus [17]) | Decrease in blood pressure (Rattus norvegicus [18]) | Change in heart rate (Rattus norvegicus [19]) [%] | Decrease in blood pressure (Rattus norvegicus [20]) | Initial blood pressure (Rattus norvegicus [25]) [mmHg] | Decrease in blood pressure (Rattus norvegicus [26]) | Change in heart rate (Rattus norvegicus [27]) [%] | Change in heart rate (Rattus norvegicus [28]) [%] | also measured
1 | Cc1cccc2c1CN1CC(=O)NC1=N2 | 12 | 17 | 5000 | 464 | 500 | 0.11 ΔA/min | 800 | 1700 nM and 10000 nM | 3000 | 700 nM | 0.244 | 34 | 23 | 26 | 18 | 35 | – | – | – | – | Change in heart rate (Rattus norvegicus [1]): 18%; Change in heart rate (Rattus norvegicus [2]; 50 mg/kg): 19% and -1%; Change in heart rate (Rattus norvegicus [3]): 20%; Change in heart rate (Rattus norvegicus [15]): 19%; EC50 (Oryctolagus cuniculus): 3000 nM
2 | CC1C(=O)NC2=Nc3sc4c(c3CN21)CCCC4.Cl (stereo not given) | – | 2 | 48000 | 440 | – | – | 600 | – | – | – | 0.18 | 4 | 24 | 14 | 5 | – | 128 | 11 | 4 | 4 | Change in heart rate (Rattus norvegicus [21]): Not mention; EC50 (Rattus norvegicus [22]): Not mention; EC50 (Rattus norvegicus [23]): 48000 nM; Delta A/min (Rattus norvegicus [24]): 0.002 ΔA/min
3 | O=C1CN2Cc3c(ccc(Cl)c3Cl)N=C2N1 [ANAGRELIDE] | 13 | 31 | 800 | 377 | – | – | 20 | – | – | – | 0.188 | 14 | 11 | 16 | 28 | 14 | 130 | 14 | 37 | 31 | Delta A/min (Rattus norvegicus [24]): 0.126 ΔA/min; Change in heart rate (Rattus norvegicus [15]): 33%; Delta A/min (Rattus norvegicus [29]): 150
4 | Cl.O=C1CN2Cc3c(sc4c3CCCC4)N=C2N1 | 4 | 8 | 2000 | 467 | 500 | 0 | 70 | 2200 nM | 3000 | 1200 nM and 400 nM | – | 9 | – | 8 | 4 | 6 | 122 | 8 | 12 | 9 | Delta A/min (Rattus norvegicus [30]): 141; Delta A/min (Rattus norvegicus [31]): 156; Change in heart rate (Rattus norvegicus [2]): -1%; Change in heart rate (Rattus norvegicus [32]): 9%; EC50 (Rattus norvegicus [23]): 2000 nM; EC50 [33]: 2200 nM; Delta A/min (Rattus norvegicus [34]): 115; EC50 (Rattus norvegicus [35]): 70 nM; Decrease in blood pressure (Rattus norvegicus [36]): 4; EC50 (Oryctolagus cuniculus): 3000 nM; Delta A/min (Rattus norvegicus [37]): 0
